Source: ChEMBL document CHEMBL2424560, “Structure- and reactivity-based development of covalent inhibitors of the activating and gatekeeper mutant forms of the epidermal growth factor receptor (EGFR)” (J Med Chem, 2013)
Calls of active or inactive are those of the source. No cut-off for these calls is given here.

What was measured:
[1] = molecular target: Epidermal growth factor receptor (Homo sapiens, UniProt P00533, L858R/T790M); assay type: cell-based, NCI-H1975
[2] = molecular target: T1, Epidermal growth factor receptor (Homo sapiens, UniProt P00533); assay type: cell-based, LoVo
T1 sequence (P00533 whole entry): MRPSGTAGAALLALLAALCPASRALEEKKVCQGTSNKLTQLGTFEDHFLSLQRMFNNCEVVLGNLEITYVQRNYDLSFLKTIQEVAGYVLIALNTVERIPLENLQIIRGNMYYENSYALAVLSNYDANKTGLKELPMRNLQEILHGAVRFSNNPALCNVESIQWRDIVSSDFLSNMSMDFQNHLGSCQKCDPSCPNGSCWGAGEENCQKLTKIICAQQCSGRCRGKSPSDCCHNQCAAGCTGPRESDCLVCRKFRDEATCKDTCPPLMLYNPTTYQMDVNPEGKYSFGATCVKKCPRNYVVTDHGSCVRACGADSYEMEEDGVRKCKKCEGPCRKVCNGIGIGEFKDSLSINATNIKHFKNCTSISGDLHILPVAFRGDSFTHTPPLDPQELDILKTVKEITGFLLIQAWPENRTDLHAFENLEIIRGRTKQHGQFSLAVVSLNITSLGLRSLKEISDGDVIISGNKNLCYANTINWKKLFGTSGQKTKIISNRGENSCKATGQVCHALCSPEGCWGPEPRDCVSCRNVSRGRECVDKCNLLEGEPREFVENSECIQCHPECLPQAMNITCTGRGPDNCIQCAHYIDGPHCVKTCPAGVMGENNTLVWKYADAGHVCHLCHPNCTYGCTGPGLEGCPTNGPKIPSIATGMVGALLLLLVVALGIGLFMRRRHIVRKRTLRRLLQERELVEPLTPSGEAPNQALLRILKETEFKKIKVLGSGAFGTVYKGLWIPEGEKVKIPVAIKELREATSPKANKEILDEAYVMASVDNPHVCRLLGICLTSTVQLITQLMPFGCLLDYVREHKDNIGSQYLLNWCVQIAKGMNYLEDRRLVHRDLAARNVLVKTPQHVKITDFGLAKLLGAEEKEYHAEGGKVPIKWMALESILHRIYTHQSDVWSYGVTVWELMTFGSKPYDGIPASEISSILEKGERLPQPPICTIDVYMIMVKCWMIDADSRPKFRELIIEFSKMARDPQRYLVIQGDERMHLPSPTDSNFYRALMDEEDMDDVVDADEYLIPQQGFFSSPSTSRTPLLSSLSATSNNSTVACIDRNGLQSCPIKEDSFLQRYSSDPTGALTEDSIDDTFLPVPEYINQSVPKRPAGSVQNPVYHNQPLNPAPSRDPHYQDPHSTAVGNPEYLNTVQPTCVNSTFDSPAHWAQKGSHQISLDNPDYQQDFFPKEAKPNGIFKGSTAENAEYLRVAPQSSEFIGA

[3] = molecular target: Epidermal growth factor receptor (Homo sapiens, UniProt P00533, EX19DEL); assay type: cell-based, PC-9
Chain of Epidermal growth factor receptor (Homo sapiens, UniProt P00533, EX19DEL) (P00533 whole entry, looked up, stated change not applied): as the sequence (P00533 whole entry) above

NCI-H1975 [4] = assay: Selectivity ratio of IC50 for EGFR L858R/[…] double mutant phosphorylation in human NCI-H1975 cells to IC50 for human recombinant N-terminal GST-tagged EGFR L858R/[…] double mutant; assay type: cell-based
Homo sapiens [5] = species on record: Homo sapiens; assay: Selectivity ratio of IC50 for wild type human EGFR to IC50 for human recombinant N-terminal GST-tagged EGFR L858R/[…] double mutant
[6] = molecular target: T1, Epidermal growth factor receptor; assay: Inhibition of wild type human EGFR after 50 mins by HTRF assay
[7] = (§1) Inhibition of human recombinant N-terminal GST-tagged EGFR L858R/[…] double mutant after 50 mins by HTRF assay
[8] = Lipophilicity, log D of the compound at pH 7.4; assay type: physicochemical; conditions: buffer
Homo sapiens [9] = species on record: Homo sapiens; assay: as §1
[10] = Half life in phosphate buffer at pH 7.4 at 50 uM by LC-MS analysis in presence of glutathione; assay type: physicochemical; conditions: phosphate buffer with glutathione
[11] = Aqueous solubility of the compound; assay type: physicochemical; conditions: buffer
[12] = molecular target: Maternal embryonic leucine zipper kinase (Homo sapiens) (UniProt Q14680); assay: Inhibition of MELK (unknown origin) at 1 uM relative to control
Method in brief: (§2)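 Broad panel of >70 kinases run as biochemical assays at University of Dundee, compound tested at 1 μM; percent inhibition relative to control.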

[13] = molecular target: Tyrosine-protein kinase BTK (Homo sapiens) (UniProt Q06187); assay: Inhibition of BTK (unknown origin) at 1 uM relative to control
Method in brief: as §2

[14] = molecular target: Myosin light chain kinase, smooth muscle (Homo sapiens) (UniProt Q15746); assay: Inhibition of smMLCK (unknown origin) at 1 uM relative to control
Method in brief: as §2

[15] = molecular target: Mitogen-activated protein kinase kinase kinase 11 (Homo sapiens) (UniProt Q16584); assay: Inhibition of MAP3K11 (unknown origin) at 1 uM relative to control
Method in brief: as §2

[16] = molecular target: Vascular endothelial growth factor receptor 1 (Homo sapiens) (UniProt P17948); assay: Inhibition of FLT1 (unknown origin) at 1 uM relative to control
Chain of Vascular endothelial growth factor receptor 1 (Homo sapiens) (P17948 whole entry): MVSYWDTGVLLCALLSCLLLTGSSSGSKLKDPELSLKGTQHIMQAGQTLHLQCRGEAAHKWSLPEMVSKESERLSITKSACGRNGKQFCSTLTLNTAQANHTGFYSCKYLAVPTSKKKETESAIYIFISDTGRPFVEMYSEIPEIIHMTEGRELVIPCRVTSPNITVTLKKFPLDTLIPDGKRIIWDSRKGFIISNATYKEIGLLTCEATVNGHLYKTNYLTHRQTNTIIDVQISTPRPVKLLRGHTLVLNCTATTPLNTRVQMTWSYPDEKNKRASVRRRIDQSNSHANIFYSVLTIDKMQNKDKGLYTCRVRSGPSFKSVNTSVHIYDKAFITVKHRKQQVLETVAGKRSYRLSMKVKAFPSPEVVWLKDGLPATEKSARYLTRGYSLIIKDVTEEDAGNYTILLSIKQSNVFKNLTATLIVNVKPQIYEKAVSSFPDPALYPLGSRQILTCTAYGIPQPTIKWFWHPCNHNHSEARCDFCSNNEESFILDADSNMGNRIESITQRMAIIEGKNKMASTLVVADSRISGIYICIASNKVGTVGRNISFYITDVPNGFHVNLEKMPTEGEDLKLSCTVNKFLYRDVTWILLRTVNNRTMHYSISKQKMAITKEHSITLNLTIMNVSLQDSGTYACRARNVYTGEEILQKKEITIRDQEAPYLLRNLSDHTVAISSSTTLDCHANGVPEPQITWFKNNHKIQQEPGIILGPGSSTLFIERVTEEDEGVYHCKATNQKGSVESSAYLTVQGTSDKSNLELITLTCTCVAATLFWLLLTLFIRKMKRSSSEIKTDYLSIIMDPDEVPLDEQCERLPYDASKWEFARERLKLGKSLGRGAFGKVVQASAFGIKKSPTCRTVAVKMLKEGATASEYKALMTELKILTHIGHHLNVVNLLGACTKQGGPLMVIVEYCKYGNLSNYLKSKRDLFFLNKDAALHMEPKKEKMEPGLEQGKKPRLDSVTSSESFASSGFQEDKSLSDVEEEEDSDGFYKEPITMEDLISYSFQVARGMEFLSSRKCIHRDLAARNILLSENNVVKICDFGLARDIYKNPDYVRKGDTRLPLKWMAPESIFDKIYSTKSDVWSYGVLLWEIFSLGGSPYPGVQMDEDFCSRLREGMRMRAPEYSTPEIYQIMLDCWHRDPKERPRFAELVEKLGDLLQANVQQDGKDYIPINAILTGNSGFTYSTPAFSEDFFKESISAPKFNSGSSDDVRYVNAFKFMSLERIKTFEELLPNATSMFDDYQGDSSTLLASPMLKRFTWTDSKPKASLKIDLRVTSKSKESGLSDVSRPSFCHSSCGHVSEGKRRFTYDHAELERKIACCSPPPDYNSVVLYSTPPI
Method in brief: as §2

[17] = molecular target: T2, Lymphokine-activated killer T-cell-originated protein kinase (Homo sapiens) (UniProt Q96KB5); assay: Inhibition of PBK (unknown origin) at 1 uM relative to control
T2 sequence (whole entry): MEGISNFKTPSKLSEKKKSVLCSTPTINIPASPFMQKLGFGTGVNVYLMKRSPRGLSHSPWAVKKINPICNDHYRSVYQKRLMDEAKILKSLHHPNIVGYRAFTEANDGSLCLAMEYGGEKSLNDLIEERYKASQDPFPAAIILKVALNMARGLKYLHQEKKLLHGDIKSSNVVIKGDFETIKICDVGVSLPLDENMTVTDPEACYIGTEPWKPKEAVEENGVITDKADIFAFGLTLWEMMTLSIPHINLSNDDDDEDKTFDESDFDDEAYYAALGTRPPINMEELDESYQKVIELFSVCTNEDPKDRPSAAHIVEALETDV
Method in brief: as §2

[18] = molecular target: Serine/threonine-protein kinase Chk2 (Homo sapiens) (UniProt O96017); assay: Inhibition of CHK2 (unknown origin) at 1 uM relative to control
Method in brief: as §2

[19] = molecular target: Calcium/calmodulin-dependent protein kinase kinase 2 (Homo sapiens) (UniProt Q96RR4); assay: Inhibition of CAMKKbeta (unknown origin) at 1 uM relative to control
Method in brief: as §2

[20] = molecular target: Insulin receptor (Homo sapiens) (UniProt P06213); assay: Inhibition of insulin receptor (unknown origin) at 1 uM relative to control
Method in brief: as §2

[21] = molecular target: Insulin-like growth factor 1 receptor (Homo sapiens) (UniProt P08069); assay: Inhibition of IGF1R (unknown origin) at 1 uM relative to control
Method in brief: as §2

A-431 = assay: Antitumor activity against wild type human A431 cells xenografted in SCID mouse assessed as tumor growth inhibition at 60 mg/kg/day, po after 7 days relative to vehicle-treated control; assay type: functional; conditions: read-out: TGI
PC-9 = assay: Antitumor activity against human PC9 cells harboring EGFR exon 19 deletion activating mutant xenografted in SCID mouse assessed as tumor growth inhibition at 60 mg/kg/day, po after 7 days relative to vehicle-treated control; assay type: functional; conditions: read-out: TGI
NCI-H1975 [22] = assay: Antitumor activity against human NCI-H1975 cells harboring EGFR L858R/[…] double mutant xenografted in SCID mouse assessed as tumor growth inhibition at 60 mg/kg/day, po after 7 days relative to vehicle-treated control; assay type: functional; conditions: read-out: TGI

Chain of Epidermal growth factor receptor (Homo sapiens, UniProt P00533, L858R/T790M) (P00533 25-1210 T790M/L858R limits assumed): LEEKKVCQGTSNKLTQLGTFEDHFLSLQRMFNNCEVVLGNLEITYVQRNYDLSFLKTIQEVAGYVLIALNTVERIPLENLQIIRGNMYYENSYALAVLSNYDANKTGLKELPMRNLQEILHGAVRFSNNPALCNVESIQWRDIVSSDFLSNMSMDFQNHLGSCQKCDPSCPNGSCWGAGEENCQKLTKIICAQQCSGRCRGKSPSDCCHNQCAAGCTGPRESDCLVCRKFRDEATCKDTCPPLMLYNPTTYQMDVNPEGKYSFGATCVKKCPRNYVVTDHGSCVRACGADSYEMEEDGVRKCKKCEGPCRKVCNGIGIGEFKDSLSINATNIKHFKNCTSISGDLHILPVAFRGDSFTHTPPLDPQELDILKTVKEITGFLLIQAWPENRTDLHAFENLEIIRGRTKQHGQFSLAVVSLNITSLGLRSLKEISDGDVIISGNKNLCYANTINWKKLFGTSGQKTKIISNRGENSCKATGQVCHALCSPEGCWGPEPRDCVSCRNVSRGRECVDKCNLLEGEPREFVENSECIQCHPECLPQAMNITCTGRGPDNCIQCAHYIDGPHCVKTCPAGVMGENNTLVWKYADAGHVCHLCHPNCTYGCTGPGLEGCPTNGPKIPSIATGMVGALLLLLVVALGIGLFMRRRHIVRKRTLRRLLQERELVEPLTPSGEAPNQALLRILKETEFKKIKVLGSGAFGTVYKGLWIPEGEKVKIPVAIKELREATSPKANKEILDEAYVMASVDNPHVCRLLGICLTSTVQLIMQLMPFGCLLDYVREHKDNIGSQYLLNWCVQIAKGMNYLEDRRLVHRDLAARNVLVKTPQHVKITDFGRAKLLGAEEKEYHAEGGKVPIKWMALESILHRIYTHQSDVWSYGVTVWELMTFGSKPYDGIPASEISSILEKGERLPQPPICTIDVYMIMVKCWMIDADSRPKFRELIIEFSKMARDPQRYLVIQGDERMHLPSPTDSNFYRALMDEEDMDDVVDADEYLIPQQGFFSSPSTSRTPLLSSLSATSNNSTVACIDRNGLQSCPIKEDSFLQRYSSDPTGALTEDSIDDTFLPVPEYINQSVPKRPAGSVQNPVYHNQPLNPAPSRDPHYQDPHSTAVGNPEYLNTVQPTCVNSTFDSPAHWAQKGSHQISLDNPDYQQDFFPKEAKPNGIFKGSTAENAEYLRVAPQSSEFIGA

Compound	IC50 [1]	IC50 [2]	IC50 [3]	IC50 [7]	further results
COc1ccc(NC(=O)/C=C/CN(C)C)cc1Nc1ncc(C)c(-c2cnn3ccccc23)n1	290 nM	24 µM	250 nM		
COc1ccc(NC(=O)/C=C/CN(C)C)cc1Nc1nccc(-c2cnn3ccccc23)n1	250 nM	20 µM	390 nM		
COc1cc(N2CCN(C(C)=O)CC2)ccc1Nc1ncc(Cl)c(-c2c[nH]c3ccccc23)n1	770 nM			9 nM	Ratio IC50 (NCI-H1975 [4]): 90; Ratio IC50 (Homo sapiens [5]): 88; IC50 [6]: 790 nM
COc1ccc(NC(=O)/C=C/CN(C)C)cc1Nc1ncc(Cl)c(-c2c[nH]c3ccccc23)n1	53 nM	1.55 µM	85 nM		
C=CC(=O)Nc1ccc(OC)c(Nc2ncc(Cl)c(-c3c[nH]c4ccccc34)n2)c1	22 nM	0.55 µM	29 nM	6.3 nM	logD [8]: > 4.3
C=CC(=O)Nc1cc(Nc2ncc(Cl)c(-c3c[nH]c4ccccc34)n2)c(OC)cc1N1CCN(C)CC1			23 nM		
C=CC(=O)Nc1cc2c(Nc3ccc(F)c(Cl)c3)ncnc2cc1OCCCN1CCOCC1					inhibition (Homo sapiens [9]): Active
COc1ccc(NC(=O)/C=C/CN(C)C)cc1Nc1ncc([S+](C)[O-])c(-c2cnn3ccccc23)n1 (centres undefined)	15200 nM	> 30 µM	1300 nM		logD [8]: 1.3
C=CC(=O)Nc1cc(Nc2nccc(-c3c[nH]c4ccccc34)n2)c(OC)cc1N1CCN(C)CC1	68 nM	1.3 µM	17 nM		logD [8]: 3.4
C=CC(=O)Nc1ccc(OC)c(Nc2ncc(Cl)c(-c3cnn4ccccc34)n2)c1	33 nM	12.8 µM	150 nM		logD [8]: > 4.3
C=CC(=O)Nc1ccc(Nc2ncc(Cl)c(-c3c[nH]c4ccccc34)n2)cc1	12900 nM	> 30 µM	19000 nM	320 nM	
COc1ccc(NC(=O)CC#N)cc1Nc1ncc(Cl)c(-c2c[nH]c3ccccc23)n1	2800 nM	> 30 µM	1800 nM	65 nM	
CN(C)C/C=C/C(=O)Nc1cc2c(Nc3ccc(F)c(Cl)c3)ncnc2cc1O[C@H]1CCOC1 [AFATINIB]					half-life at 50 µM [10]: 25 min
C=CC(=O)Nc1ccccc1					solubility [11]: soluble
C=CC(=O)Nc1cccc(Nc2ncc(Cl)c(-c3c[nH]c4ccccc34)n2)c1	81 nM	3.5 µM	270 nM	53 nM	logD [8]: > 4.3
C=CC(=O)Nc1cc(Nc2nccc(-c3cnn4ccccc34)n2)c(OC)cc1N1CCN(C)CC1		19 µM	140 nM		
COc1ccc(NC(=O)/C=C/CN(C)C)cc1Nc1ncc(F)c(-c2cnn3ccccc23)n1	220 nM	19 µM	380 nM		logD [8]: 3.3
COc1ccc(NC(=O)/C=C/CN(C)C)cc1Nc1ncc(Cl)c(-c2cnn3ccccc23)n1					inhibition [12]: > 75%; inhibition [13]: > 75%; inhibition [14]: > 75%; inhibition [15]: > 75%; inhibition [16]: > 75%; inhibition [17]: > 75%; inhibition [18]: > 75%; inhibition [19]: > 75%; inhibition [20]: > 75%; inhibition [21]: > 75%; inhibition in vivo at 60 mg/kg/day (A-431): 46%; inhibition in vivo at 60 mg/kg/day (PC-9): 134%; inhibition in vivo at 60 mg/kg/day (NCI-H1975 [22]): 105%
COc1cc2ncnc(Nc3ccc(F)c(Cl)c3)c2cc1NC(=O)/C=C/CN1CCCCC1					inhibition (Homo sapiens [9]): Active
COc1ccc(NC(=O)CCCN(C)C)cc1Nc1ncc(Cl)c(-c2cnn3ccccc23)n1	2300 nM			18 nM	
C=CC(=O)N1CCc2cc(OC)c(Nc3ncc(Cl)c(-c4c[nH]c5ccccc45)n3)cc21	2100 nM	> 30 µM	2800 nM	52 nM	
